Assay outcomes (PubChem)
TAAR1 ag – human TAAR1 agonists, primary screen, Fluo-8 calcium fluorescence, CHO RD-HGA16 cells; vehicle wells 0%, saturating PEA agonist 100%; activation, % at 3 µM; actives 0.99% (n = 360,000); AID 624467, 2012;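 active = activation above the mean activation of all test compounds in the run plus 3 SD, cut at about 38% in these data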
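Repeats: no replicates (n 1) | Material: CHO-derived RD-HGA16 cells with stable Gα16 and human TAAR1 | Technique: Kinetic Fluo-8 calcium fluorescence | Schedule: 17-24 h seeding, 75 min 37 °C dye, 30 min RT | Evaluation: % activation from peak over basal fluorescence ratio, DMSO-to-PEA scaled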
OXTR ag – human OXTR agonists, primary screen, fluorescence, CHO-OTR cells, Fluo-8 calcium. actives 0.32% (n = 320,000). activation, % at 3 µM. Fluo-8 calcium fluorescence; normalized: DMSO 0%, oxytocin 100%;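 active = activation above the mean of all tested compounds plus 3 SD, cutoff set per screening run, cut at about 20% in these data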;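 note: peak over basal fluorescence ratio from a 100 s FLIPR kinetic read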
Target sequence (P30559 whole entry, looked up): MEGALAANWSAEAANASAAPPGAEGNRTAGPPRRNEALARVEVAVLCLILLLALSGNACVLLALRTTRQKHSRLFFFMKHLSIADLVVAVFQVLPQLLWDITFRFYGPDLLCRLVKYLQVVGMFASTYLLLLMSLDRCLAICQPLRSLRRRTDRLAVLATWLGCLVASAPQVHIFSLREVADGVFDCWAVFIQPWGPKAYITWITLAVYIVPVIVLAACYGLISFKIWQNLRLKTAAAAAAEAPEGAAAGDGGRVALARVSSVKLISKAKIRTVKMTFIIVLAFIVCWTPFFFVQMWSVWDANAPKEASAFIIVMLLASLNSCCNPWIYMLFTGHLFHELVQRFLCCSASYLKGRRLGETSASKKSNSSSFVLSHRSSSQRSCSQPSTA
TAAR1 antag – human TAAR1 antagonists, primary screen, Fluo-8 calcium fluorescence, CHO RD-HGA16 cells. actives 1.5% (n = 360,000). antagonist. Trace amine-associated receptor 1 (Homo sapiens), Q96RJ0. inhibition, % at 3 µM. AID 624466, 2012;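 active = inhibition above a per-plate cutoff, the mean inhibition of test compounds on that plate plus 3 SD, cut at about 49% in these data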;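 note: 0% = DMSO plus EC80 beta-PEA response and 100% = DMSO alone without agonist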
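Test system: RD-HGA16 CHO cells with stable hTAAR1 and Gα16 / Probe or stimulus: EC80 β-phenethylamine stimulus / Times: seeding 17-24 h prior, 75-min 37 °C, 30-min RT dye loading / Detection: Fluo-8 calcium-sensitive fluorescence / Read-out basis: % inhibition scaled between DMSO and EC80 PEA controls / Repeats: singlicate, one well per test compound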
OXTR potentiate – human OXTR potentiators, primary screen, fluorescence, CHO-OTR cells, Fluo-8 calcium. Oxytocin receptor (Homo sapiens), P30559. Fluo-8 calcium fluorescence, potentiator mode; 0% = oxytocin EC15, 100% = EC100. AID 2445, 2010. activation, % at 3 µM. actives 0.061% (n = 320,000);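 active = activation above that plate's cutoff, the mean activation of tested compounds plus 3 SD, cut at about 6.6% in these data, passing the limit was not always enough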;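 note: 100% uses oxytocin at 75 nM as the full agonist control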
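assay system = CHO-OTR cells, human receptor | schedule = compound 6 min at room temperature before oxytocin, 100 s read | detection = Fluo-8 intracellular calcium fluorescence, ex 470-495, em 515-575 nm | evaluation = normalized max/min fluorescence ratio, % activation | control set = EC15 oxytocin alone as 0%, 75 nM oxytocin (EC100) as 100%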
V1R ag counter – agonists of human V1a receptor, primary screen, counter-screen for OXTR agonist project, fluorescence, CHO-V1R cells; Fluo-8 calcium fluorescence, agonist mode; 0% DMSO, 100% 3 nM vasopressin; actives 0.25% (n = 320,000); AID 2797, 2010; activation, % at 3 µM; Vasopressin V1a receptor (Homo sapiens), P37288;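 active = activation above the mean activation of all tested compounds plus 3 SD, per screening run, cut at about 20% in these data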;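 note: signal is peak over basal fluorescence ratio across a 100 second FLIPR read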
TAAR1 ag conf – human TAAR1 agonists, retest of hits, confirmation, Fluo-8 calcium fluorescence, CHO RD-HGA16 cells; shares compounds with TAAR1 ag; scaled: DMSO 0%, maximal phenethylamine 100%; activation, % at 3 µM; actives 82% (n = 2,400);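 active = activation above a cutoff set at the run's mean compound activation plus 3 SD, cut at about 39% in these data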
Ga16 nonsel ag – nonselective calcium mobilization agonists, CHO-Ga16 cells, counter-screen for hTAAR1 agonist project, cell-based, fluorescence, CHO-Ga16 parental line; shares compounds with TAAR1 ag; activation, % at 3 µM; actives 50% (n = 2,400); Fluo-8 calcium fluorescence; normalized to maximal ATP response, DMSO zero; AID 651787, 2012;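 active = activation above the run cutoff, the mean activation over all tested wells plus 3 SD, cut at about 12% in these data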;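 note: 0% = DMSO wells and 100% = maximal ATP response on the peak over basal ratio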
TAAR1 desens – TAAR1 desensitization by agonist hits, confirmation, counter-screen for TAAR1 agonist project, cell-based, fluorescence, tachyphylaxis. actives 46% (n = 2,400). CHO RD-HGA16 hTAAR1, Fluo-8 calcium, beta-PEA response inhibition. inhibition, % at 3 µM. shares compounds with TAAR1 ag;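 active = inhibition above the run cutoff, the mean inhibition of all test compounds plus 3 SD, cut at about 49% in these data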;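 note: beta-PEA stimulus applied at its EC80; loss of beta-PEA calcium signal after compound pretreatment read as receptor desensitization; 0% = DMSO with beta-PEA at EC80 and 100% = DMSO alone without agonist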
Ga16 nonsel ant – inhibition of ATP-evoked calcium response in CHO-Ga16 cells, counter-screen for TAAR1 agonist project, cell-based, fluorescence; shares compounds with TAAR1 ag; CHO-Ga16 ATP-induced calcium, Fluo-8 fluorescence; inhibition, % at 3 µM; actives 39% (n = 2,400); AID 651952, 2012;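 active = inhibition above the plate's mean compound inhibition plus 3 SD, computed per plate, cut at about 22% in these data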;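 note: 0% = EC80 ATP with DMSO and 100% = DMSO wells without ATP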
The depositor's hits bear a star; · = no result given. The list is not random: actives were taken first. Their share in the collection is about 2.3%.

SMILES | TAAR1 ag | OXTR ag | TAAR1 antag | OXTR potentiate | V1R ag counter | TAAR1 ag conf | Ga16 nonsel ag | TAAR1 desens | Ga16 nonsel ant
CC(=O)c1ccc(NC(=O)CC(NCCC2=CCCCC2)C(=O)O)cc1 (stereo unspecified) | 45* | 0 | -8 | -14 | 1 | 74* | 0 | 15 | -1
O=C(CSc1nnnn1C1CCCCC1)Nc1ccccc1F | -1 | -1 | 13 | -15 | 2 | · | · | · | ·
Cc1ccc(C)c(NC(=O)CCN2C(=O)c3ccccc3C2=O)c1 | 5 | · | -9 | · | · | · | · | · | ·
CCCNC(=O)C1(C)CCN(C(=O)c2cccc(C#N)c2)C1 (stereo unspecified) | 1 | · | 1 | · | · | · | · | · | ·
Cn1c(C(=O)N2CCN(c3nc4ccccc4s3)CC2)cc2sccc21 | 46* | 4 | 25 | -5 | 7 | 26 | 14* | 42 | 25*
O=C(COC(=O)/C=C/c1cccc(C(F)(F)F)c1)NCc1cccs1 | 79* | -2 | 66* | -7 | 1 | 66* | 44* | 45 | 19
Cc1ccc(S(=O)(=O)n2nc(OC(=O)c3cccs3)cc2N)cc1 | 92* | -1 | -2 | -12 | 2 | 65* | 33* | 20 | 14
Cc1ccc(F)c(S(=O)(=O)NC(=O)C2(C)CCN2C(=O)c2ccc(C(F)(F)F)nc2C)c1 (stereo unspecified) | 0 | · | -1 | · | · | · | · | · | ·
COC(=O)[C@H](CCSC)NC(=O)NCCc1ccccc1F | 47* | -1 | -1 | -4 | -1 | 53* | 1 | 26 | 8
CCc1nc2ccc(C(=O)Nc3ccc(OC)c(OC)c3)cn2c1N(C)CCC(C)C | 82* | · | 6 | · | · | 99* | 68* | 38 | 9
Cc1sc2ccc3sccc3c2[n+]1C | 48* | 1 | 13 | 3 | 1 | 14 | 8 | 11 | 10
CC(C(=O)Nc1cc([N+](=O)[O-])ccc1Cl)N1CCN(c2ccccc2O)CC1 (stereo unspecified) | 5 | -2 | 16 | -7 | 0 | · | · | · | ·
NC(N)=N/N=C/c1ccc(Br)cc1 | 58* | 3 | 9 | -8 | 2 | 80* | 10 | 43 | 2
O=C(Nc1cccc(-c2csc(Nc3ccc(Cl)cc3)n2)c1)c1cc([N+](=O)[O-])cc(C(F)(F)F)c1 | 10 | -1 | 28 | -10 | 1 | · | · | · | ·
O=C(NCc1ccccn1)[C@@H]1CCCN1C(=O)[C@@H]1CCCN1C(=O)c1cccs1 | 6 | · | -8 | · | · | · | · | · | ·
CCN1C(=O)[C@H]2[C@@H](c3ccccc3)N[C@]3(CCCN(Cc4ccccc4)C3=O)[C@H]2C1=O | 2 | · | -8 | · | · | · | · | · | ·
CN(C(=O)COC(=O)c1ccccc1NCc1ccco1)c1c(N)n(Cc2ccccc2)c(=O)[nH]c1=O | 1 | -1 | -41 | -6 | -1 | · | · | · | ·
COc1ccc(Cn2nnnc2C(c2ccccc2)N2CCN(C3CCCC3)CC2)cc1 (stereo unspecified) | 2 | · | -4 | · | · | · | · | · | ·
Cn1c(=O)cc(Nc2ccc(Cl)cc2)[nH]c1=O | 48* | -1 | 8 | -17 | 0 | 67* | 0 | 44 | 13
